Assay results: ChEMBL document CHEMBL3232832, “Derivatives of dibenzothiophene for positron emission tomography imaging of α7-nicotinic acetylcholine receptors” (J Med Chem, 2013); call rule not given here

Tests used:
Cerebellum [1] = test: Drug uptake in CD-1 mouse cerebellum at 0.07 mCi, iv after 90 mins in presence of 7-(1,4-Diazabicyclo[3.2.2]nonan-4-yl)-2-fluorodibenzo[b,d]-thiophene 5,5-Dioxide; format: ADME, organism-based; conditions: in vivo, 1.5 h
Outline: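 Male CD-1 mice, n=3. [18F] radiotracer (70 µCi, 0.2 mL) given i.v. together with unlabeled blocker in saline pH 5.5. Brain regions dissected at 90 min, gamma counted, expressed as %ID/g.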

Brain [2] = test: Drug uptake in CD-1 mouse other brain region at 70 uCi, iv administered 10 mins post SSR180711 challenge measured after 90 mins; format: ADME, organism-based; conditions: in vivo, 1.5 h
Hippocampus [3] = test: Drug uptake in CD-1 mouse hippocampus at 70 uCi, iv after 90 mins in presence of nicotine; format: ADME, organism-based; conditions: in vivo, 1.5 h
Outline: (§1)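 Male CD-1 mice, n=3. […] [18F] radiotracer (70 µCi, SA ~14000 mCi/µmol) given i.v. 5 min later. Regions harvested at 90 min, gamma counted, expressed as %ID/g.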

Nucleic Acid [4] = test: Ratio of drug uptake from superior and inferior colliculus to cerebellum in CD-1 mouse after 90 mins; format: ADME, nucleic-acid assay; conditions: 1.5 h
Outline: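 CD-1 mouse baseline biodistribution after i.v. [18F]radioligand (70 µCi, 8000–12000 mCi/µmol, in 0.2 mL saline), three mice per time point to 90 min. Regional gamma-counting gave %ID/g, and each region was expressed as a ratio to cerebellum.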

Hippocampus [5] = test: Drug uptake in CD-1 mouse hippocampus at 70 uCi, iv administered 10 mins post naltrindole challenge measured after 90 mins; format: ADME, organism-based; conditions: in vivo, 1.5 h
Outline: (§2)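 Male CD-1 mice, n=3. Drug at 2 mg/kg s.c. in saline:DMSO 5:1, with vehicle controls. [18F] radiotracer (70 µCi, SA ~14000 mCi/µmol) given i.v. 10 min later. Regions harvested 90 min after tracer, gamma counted, expressed as %ID/g. Compared by single-factor ANOVA.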

Thalamus [6] = test: Drug uptake in CD-1 mouse thalamus at 0.07 mCi, iv after 90 mins co-administered with SSR180711; format: ADME, organism-based; conditions: in vivo, 1.5 h
Outline: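 Male CD-1 mice. [18F]tracer (0.07 mCi, SA 7900 mCi/µmol, 0.2 mL) co-injected i.v. with blocker at 0 (vehicle), 0.02, 0.2, 1 or 3 mg/kg. Blocker dissolved in saline:alcohol 9:1, pH 5.5. Brain regions harvested at 90 min and gamma-counted. %ID/g, mean ± SD, n=3 per dose; ANOVA versus controls.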

Cortex [7] = test: Drug uptake in CD-1 mouse cortex at 70 uCi, iv after 90 mins in presence of cytisine; format: ADME, organism-based; conditions: in vivo, 1.5 h; outline: as §1
Cerebellum [8] = test: Drug uptake in CD-1 mouse cerebellum at 70 uCi, iv administered 10 mins post ondansetron challenge measured after 90 mins; format: ADME, organism-based; conditions: in vivo, 1.5 h; outline: as §2
Cerebellum [9] = test: Drug uptake in CD-1 mouse cerebellum at 70 uCi, iv after 90 mins in presence of nicotine; format: ADME, organism-based; conditions: in vivo, 1.5 h; outline: as §1
[10] = Drug uptake in CD-1 mouse superior and inferior colliculus at 70 uCi, iv administered 10 mins post SCH23390 challenge measured after 90 mins; format: ADME, organism-based; conditions: in vivo, 1.5 h
Outline: (§3)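 Male CD-1 mice (25–30 g). […] Brains removed 90 min later and dissected on ice. Regions weighed and gamma-counted against injectate standards. Result as %ID/g, mean ± SD, n=3; ANOVA versus controls.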

[11] = Drug uptake in CD-1 mouse superior and inferior colliculus at 70 uCi, iv administered 10 mins post ondansetron challenge measured after 90 mins; format: ADME, organism-based; conditions: in vivo, 1.5 h; outline: as §3
Thalamus [12] = test: Drug uptake in CD-1 mouse thalamus at 70 uCi, iv followed by compound washout by gamma-counting analysis; format: ADME, organism-based; conditions: in vivo
Outline: (§4)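 Male CD-1 mice (25–30 g) given [18F]radioligand i.v. into a lateral tail vein (70 µCi, 8000–12000 mCi/µmol, in 0.2 mL saline). Killed by cervical dislocation at various times, three per time point. Brains dissected on ice; regions weighed and gamma-counted with injectate standards. Result as %ID/g.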

[13] = Drug uptake in CD-1 mouse superior and inferior colliculus at 70 uCi, iv administered 10 mins post ketanserin challenge measured after 90 mins; format: ADME, organism-based; conditions: in vivo, 1.5 h; outline: as §3
Brain [14] = test: Drug uptake in CD-1 mouse other brain region at 70 uCi, iv administered 10 mins post SCH23390 challenge measured after 90 mins; format: ADME, organism-based; conditions: in vivo, 1.5 h; outline: as §2
Brain [15] = test: Drug uptake in CD-1 mouse other brain regions at 70 uCi, iv after 90 mins in presence of nicotine; format: ADME, organism-based; conditions: in vivo, 1.5 h
Brain [16] = test: Drug uptake in CD-1 mouse other brain region at 70 uCi, iv administered 10 mins post spiperone challenge measured after 90 mins; format: ADME, organism-based; conditions: in vivo, 1.5 h; outline: as §3
Cerebellum [17] = test: Drug uptake in CD-1 mouse cerebellum at 70 uCi, iv followed by compound washout by gamma-counting analysis; format: ADME, organism-based; conditions: in vivo
Outline: (§5)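 Male CD-1 mice (25–30 g), three per time point. [18F] radiotracer (70 µCi, SA 8000–12000 mCi/µmol, in 0.2 mL saline) given by tail vein. Killed at several times up to 90 min. Dissected regions weighed and gamma counted against injectate standards, giving %ID/g.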

[18] = Drug uptake in CD-1 mouse frontal cortex at 70 uCi, iv followed by compound washout by gamma-counting analysis; format: ADME, organism-based; conditions: in vivo; outline: as §5
Cortex [19] = test: Drug uptake in CD-1 mouse cortex at 70 uCi, iv administered 10 mins post ondansetron challenge measured after 90 mins; format: ADME, organism-based; conditions: in vivo, 1.5 h; outline: as §2
Cerebellum [20] = test: Drug uptake in CD-1 mouse cerebellum at 70 uCi, iv administered 10 mins post SCH23390 challenge measured after 90 mins; format: ADME, organism-based; conditions: in vivo, 1.5 h; outline: as §2
Cerebellum [21] = test: Drug uptake in CD-1 mouse cerebellum at 70 uCi, iv administered 10 mins post naltrindole challenge measured after 90 mins; format: ADME, organism-based; conditions: in vivo, 1.5 h; outline: as §2
Mus musculus = test: Toxicity in CD-1 mouse assessed as change in locomotor activity at 0.07 mCi, iv after 90 mins in presence of 3-(1,4-Diazabicyclo[3.2.2]nonan-4-yl)-6-fluorodibenzo[b,d]thiophene 5,5-Dioxide; format: organism-based; conditions: in vivo, 1.5 h
Outline: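 CD-1 mice observed for behavioral and locomotor changes during self-blockade studies. [18F]tracer (0.07 mCi, i.v.) was co-injected with the non-radioactive ligand at 0.3 or 0.2 mg/kg i.v., dissolved in saline at pH 5.5. Brains were harvested at 90 min.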

[22] = Drug uptake in CD-1 mouse superior and inferior colliculus at 70 uCi, iv after 90 mins in presence of nicotine; format: ADME, organism-based; conditions: in vivo, 1.5 h
Nucleic Acid [23] = test: Ratio of drug uptake from hippocampus to cerebellum in CD-1 mouse after 90 mins; format: ADME, nucleic-acid assay; conditions: 1.5 h
Hippocampus [24] = test: Drug uptake in CD-1 mouse hippocampus at 70 uCi, iv followed by compound washout by gamma-counting analysis; format: ADME, organism-based; conditions: in vivo; outline: as §5
Hippocampus [25] = test: Drug uptake in CD-1 mouse hippocampus at 70 uCi, iv administered 10 mins post ondansetron challenge measured after 90 mins; format: ADME, organism-based; conditions: in vivo, 1.5 h; outline: as §2
Cerebellum [26] = test: Drug uptake in CD-1 mouse cerebellum at 70 uCi, iv administered 10 mins post SSR180711 challenge measured after 90 mins; format: ADME, organism-based; conditions: in vivo, 1.5 h
Striatum = test: Drug uptake in CD-1 mouse striatum at 70 uCi, iv followed by compound washout by gamma-counting analysis; format: ADME, organism-based; conditions: in vivo; outline: as §4
Cortex [27] = test: Drug uptake in CD-1 mouse cortex at 70 uCi, iv administered 10 mins post SCH23390 challenge measured after 90 mins; format: ADME, organism-based; conditions: in vivo, 1.5 h; outline: as §2

O=S1(=O)c2cc(N3CCN4CCC3CC4)ccc2-c2cccc([18F])c21
Drug uptake (Cerebellum [1]): Active
Drug uptake (Brain [2]): Not Active
Drug uptake (Hippocampus [3]): Not Active
Ratio (Nucleic Acid [4]): 8
Drug uptake (Hippocampus [5]): Active
Drug uptake (Thalamus [6]): Not Active
Drug uptake (Cortex [7]): Not Active
Drug uptake (Cerebellum [8]): Active
Drug uptake (Cerebellum [9]): Active
Drug uptake [10]: Active
Drug uptake [11]: Active
Drug uptake (Thalamus [12]): Active
Drug uptake [13]: Active
Drug uptake (Brain [14]): Active
Drug uptake (Brain [15]): Not Active
Drug uptake (Brain [16]): Active
Drug uptake (Cerebellum [17]): Active
Drug uptake [18]: Active
Drug uptake (Cortex [19]): Active
Drug uptake (Cerebellum [20]): Active
Drug uptake (Cerebellum [21]): Active
Activity (Mus musculus): Non-toxic
Drug uptake [22]: Not Active
Ratio (Nucleic Acid [23]): 5.5
Drug uptake (Hippocampus [24]): Active
Drug uptake (Hippocampus [25]): Active
Drug uptake (Cerebellum [26]): Not Active
Drug uptake (Striatum): Active
Drug uptake (Cortex [27]): Active
